# Assay results: ChEMBL document CHEMBL1127451, “Benzoselenazolinone derivatives designed to be glutathione peroxidase mimetics feature inhibition of cyclooxygenase/5-lipoxygenase pathways and anti-inflammatory activity” (1994)
# Assays:
# [1] = In vitro glutathione peroxidase activity at 2*10e-7M using hydrogen peroxide, activity given in percentage of ebselen''s activity; format: functional
# [2] = In vitro glutathione peroxidase activity at 2*10e-7M using tert-butyl hydroperoxide, activity given in percentage of ebselen''s activity; format: functional
# [3] = Inhibition of spontaneous lipid peroxidation at 10e-5 M in rat brain homogenate
# [4] = Inhibition of [Fe(2+)]/ascorbate-induced lipid peroxidation at 10e-5 M in rat brain homogenate
# Rattus norvegicus [5] = assay: Tested for acute anti-inflammatory activity of the antirat serum-induced edema in rats at dose of 30 mg/kg at time interval- 0.5 hr; format: functional
# In short: (§1)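 Fasted Wistar rats (200–240 g), six per group, receive drug orally in 2% gelatin. One hour later, 0.1 mL rabbit antirat serum is injected subplantar into the hind paw. Paw volume is measured by water plethysmometry at injection and at 0.5, 1, 2, 3 and 4 h. Results are percent inhibition of swelling versus vehicle-treated rats.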
# Rattus norvegicus [6] = assay: Tested for acute anti-inflammatory activity of the antirat serum-induced edema in rats at dose of 30 mg/kg at time interval- 1 hr; format: functional; in short: as §1
# Rattus norvegicus [7] = assay: Tested for acute anti-inflammatory activity of the antirat serum-induced edema in rats at dose of 30 mg/kg at time interval- 2 hr; format: functional; in short: as §1
# Rattus norvegicus [8] = assay: Tested for acute anti-inflammatory activity of carrageenan-induced foot edema in rats at dose of 100 mg/kg at time interval- 0.5 hr; format: functional
# In short: (§2)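 Fasted Wistar rats (200–240 g), six per group, receive drug orally in 2% gelatin. One hour later, 0.1 mL 2% carrageenan in […] is injected subplantar into the hind paw. Paw volume is measured by water plethysmometry at injection and at 0.5, 1, 2, 3 and 4 h. Results are percent inhibition of swelling versus vehicle-treated rats.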
# Rattus norvegicus [9] = assay: Tested for acute anti-inflammatory activity of carrageenan-induced foot edema in rats at dose of 100 mg/kg at time interval- 1 hr; format: functional; in short: as §2
# Rattus norvegicus [10] = assay: Tested for acute anti-inflammatory activity of carrageenan-induced foot edema in rats at dose of 100 mg/kg at time interval- 3h; format: functional; in short: as §2
# Rattus norvegicus [11] = assay: Tested for acute anti-inflammatory activity of carrageenan-induced foot edema in rats at dose of 100 mg/kg at time interval- 4 hr; format: functional; in short: as §2
# Rattus norvegicus [12] = assay: Tested for acute anti-inflammatory activity of carrageenan-induced foot edema in rats at dose of 30 mg/kg at time interval- 0.5 hr; format: functional; in short: as §2
# Rattus norvegicus [13] = assay: Tested for acute anti-inflammatory activity of carrageenan-induced foot edema in rats at dose of 30 mg/kg at time interval- 1 hr; format: functional; in short: as §2
# Rattus norvegicus [14] = assay: Tested for acute anti-inflammatory activity of carrageenan-induced foot edema in rats at dose of 30 mg/kg at time interval- 3h; format: functional; in short: as §2
# Rattus norvegicus [15] = assay: Tested for acute anti-inflammatory activity of carrageenan-induced foot edema in rats at dose of 30 mg/kg at time interval- 4 hr; format: functional; in short: as §2
# Rattus norvegicus [16] = assay: Tested for acute anti-inflammatory activity of the antirat serum-induced edema in rats at dose of 30 mg/kg at time interval- 3h; format: functional; in short: as §1
# Rattus norvegicus [17] = assay: Tested for acute anti-inflammatory activity of the antirat serum-induced edema in rats at dose of 30 mg/kg at time interval- 4 hr; format: functional; in short: as §1
# Rattus norvegicus [18] = assay: Tested for acute anti-inflammatory activity of the antirat serum-induced edema in rats at dose of 3 mg/kg at time interval- 1 hr; format: functional; in short: as §1
# Rattus norvegicus [19] = assay: Tested for acute anti-inflammatory activity of the antirat serum-induced edema in rats at dose of 3 mg/kg at time interval- 2 hr; format: functional; in short: as §1
# Rattus norvegicus [20] = assay: Tested for acute anti-inflammatory activity of the antirat serum-induced edema in rats at dose of 3 mg/kg at time interval- 3h; format: functional; in short: as §1
# Rattus norvegicus [21] = assay: Tested for acute anti-inflammatory activity of the antirat serum-induced edema in rats at dose of 3 mg/kg at time interval- 4 hr; format: functional; in short: as §1
# Rattus norvegicus [22] = assay: Tested for acute anti-inflammatory activity of carrageenan-induced foot edema in rats at dose of 3 mg/kg at time interval- 0.5 hr; format: functional; in short: as §2
# Rattus norvegicus [23] = assay: Tested for acute anti-inflammatory activity of carrageenan-induced foot edema in rats at dose of 3 mg/kg at time interval- 1 hr; format: functional; in short: as §2
# Rattus norvegicus [24] = assay: Tested for acute anti-inflammatory activity of carrageenan-induced foot edema in rats at dose of 3 mg/kg at time interval- 2 hr; format: functional; in short: as §2
# Rattus norvegicus [25] = assay: Tested for acute anti-inflammatory activity of carrageenan-induced foot edema in rats at dose of 3 mg/kg at time interval- 3h; format: functional; in short: as §2
# Rattus norvegicus [26] = assay: Tested for acute anti-inflammatory activity of carrageenan-induced foot edema in rats at dose of 3 mg/kg at time interval- 4 hr; format: functional; in short: as §2
# Rattus norvegicus [27] = assay: Tested for acute anti-inflammatory activity of the antirat serum-induced edema in rats at dose of 100 mg/kg at time interval- 0.5 hr; format: functional; in short: as §1
# Rattus norvegicus [28] = assay: Tested for acute anti-inflammatory activity of the antirat serum-induced edema in rats at dose of 100 mg/kg at time interval- 1 hr; format: functional; in short: as §1
# Rattus norvegicus [29] = assay: Tested for acute anti-inflammatory activity of the antirat serum-induced edema in rats at dose of 100 mg/kg at time interval- 2 hr; format: functional; in short: as §1
# Rattus norvegicus [30] = assay: Tested for acute anti-inflammatory activity of the antirat serum-induced edema in rats at dose of 100 mg/kg at time interval- 3h; format: functional; in short: as §1
# Rattus norvegicus [31] = assay: Tested for acute anti-inflammatory activity of the antirat serum-induced edema in rats at dose of 100 mg/kg at time interval- 4 hr; format: functional; in short: as §1
# Rattus norvegicus [32] = assay: Tested for acute anti-inflammatory activity of carrageenan-induced foot edema in rats at dose of 30 mg/kg at time interval- 2 hr; format: functional; in short: as §2
# Rattus norvegicus [33] = assay: Tested for acute anti-inflammatory activity of carrageenan-induced foot edema in rats at dose of 100 mg/kg at time interval- 2 hr; format: functional; in short: as §2
# Rattus norvegicus [34] = assay: Tested for acute anti-inflammatory activity of the antirat serum-induced edema in rats at dose of 3 mg/kg at time interval- 0.5 hr; format: functional; in short: as §1
smiles,measurement,setting,value
Cn1c(=O)[se]c2cc(C(=O)c3cccnc3)ccc21,GSH-Px activity,[1],0
same,GSH-Px activity,[2],0
same,inhibition,[3],4%
same,inhibition,[4],1%
O=c1[nH]c2ccc(C(O)c3ccccc3)cc2[se]1 (stereo unspecified),GSH-Px activity,[1],0
same,GSH-Px activity,[2],10
same,inhibition,[3],-1%
same,inhibition,[4],-1%
Nc1ccc(Cc2ccccc2)cc1[Se][Se]c1cc(Cc2ccccc2)ccc1N,GSH-Px activity,[1],227
same,GSH-Px activity,[2],242
same,inhibition,[3],91%
same,inhibition,[4],97%
CNc1ccccc1[Se][Se]c1ccccc1NC,GSH-Px activity,[1],325
same,GSH-Px activity,[2],267
same,inhibition,[3],52%
same,inhibition,[4],37%
O=c1c2ccccc2[se]n1-c1ccccc1 [EBSELEN],GSH-Px activity,[1],100
same,GSH-Px activity,[2],100
same,inhibition in vivo at 30 mg/kg,Rattus norvegicus [5],-19.6%
same,inhibition in vivo at 30 mg/kg,Rattus norvegicus [6],-3.8%
same,inhibition in vivo at 30 mg/kg,Rattus norvegicus [7],8.2%
same,inhibition in vivo at 100 mg/kg,Rattus norvegicus [8],-93.6%
same,inhibition in vivo at 100 mg/kg,Rattus norvegicus [9],26.9%
same,inhibition in vivo at 100 mg/kg,Rattus norvegicus [10],13.7%
same,inhibition in vivo at 100 mg/kg,Rattus norvegicus [11],0.6%
same,inhibition in vivo at 30 mg/kg,Rattus norvegicus [12],-54%
same,inhibition in vivo at 30 mg/kg,Rattus norvegicus [13],47.5%
same,inhibition in vivo at 30 mg/kg,Rattus norvegicus [14],-4.1%
same,inhibition in vivo at 30 mg/kg,Rattus norvegicus [15],-7.5%
same,inhibition in vivo at 30 mg/kg,Rattus norvegicus [16],3.7%
same,inhibition in vivo at 30 mg/kg,Rattus norvegicus [17],7.9%
same,inhibition in vivo at 3 mg/kg,Rattus norvegicus [18],2.3%
same,inhibition in vivo at 3 mg/kg,Rattus norvegicus [19],-1.1%
same,inhibition in vivo at 3 mg/kg,Rattus norvegicus [20],-6.6%
same,inhibition in vivo at 3 mg/kg,Rattus norvegicus [21],-2.6%
same,inhibition in vivo at 3 mg/kg,Rattus norvegicus [22],-63.5%
same,inhibition in vivo at 3 mg/kg,Rattus norvegicus [23],29.1%
same,inhibition in vivo at 3 mg/kg,Rattus norvegicus [24],30.3%
same,inhibition in vivo at 3 mg/kg,Rattus norvegicus [25],21.4%
same,inhibition in vivo at 3 mg/kg,Rattus norvegicus [26],13.5%
same,inhibition in vivo at 100 mg/kg,Rattus norvegicus [27],4.9%
same,inhibition in vivo at 100 mg/kg,Rattus norvegicus [28],15.9%
same,inhibition in vivo at 100 mg/kg,Rattus norvegicus [29],22%
same,inhibition in vivo at 100 mg/kg,Rattus norvegicus [30],16.7%
same,inhibition in vivo at 100 mg/kg,Rattus norvegicus [31],16.3%
same,inhibition in vivo at 30 mg/kg,Rattus norvegicus [32],10.2%
same,inhibition in vivo at 100 mg/kg,Rattus norvegicus [33],18.4%
same,inhibition in vivo at 3 mg/kg,Rattus norvegicus [34],-9.8%
CCCC(=O)c1ccc2c(c1)[se]c(=O)n2C,GSH-Px activity,[1],0
same,GSH-Px activity,[2],0
same,inhibition,[3],2%
same,inhibition,[4],-3%
CC(C)(Sc1cc(C(C)(C)C)c(O)c(C(C)(C)C)c1)Sc1cc(C(C)(C)C)c(O)c(C(C)(C)C)c1,GSH-Px activity,[2],0
Cn1c(=O)[se]c2cc(C(=O)c3ccc(Cl)cc3)ccc21,GSH-Px activity,[1],0
same,GSH-Px activity,[2],0
same,inhibition,[3],-3%
same,inhibition,[4],2%
Nc1ccc(C(=O)c2ccc(Cl)cc2)cc1[Se][Se]c1cc(C(=O)c2ccc(Cl)cc2)ccc1N,GSH-Px activity,[1],116
same,GSH-Px activity,[2],279
same,inhibition,[3],100%
same,inhibition,[4],100%
CNc1ccc(C(=O)c2ccccc2)cc1[Se][Se]c1cc(C(=O)c2ccccc2)ccc1NC,GSH-Px activity,[1],68
same,GSH-Px activity,[2],298
same,inhibition,[3],100%
same,inhibition,[4],100%
Cc1c(C)c2c(c(C)c1O)CCC(C)(C(=O)O)O2 (stereo unspecified),GSH-Px activity,[2],0
O=C(c1cccnc1)c1ccc2[nH]c(=O)[se]c2c1,GSH-Px activity,[1],0
same,GSH-Px activity,[2],0
same,inhibition,[3],-5%
same,inhibition,[4],-8%
CC(=O)c1ccc(N)c([Se][Se]c2cc(C(C)=O)ccc2N)c1,GSH-Px activity,[1],247
same,GSH-Px activity,[2],238
same,inhibition,[3],100%
same,inhibition,[4],99%
CN(C)C(=O)Nc1ccccc1[Se][Se]c1ccccc1NC(=O)N(C)C,GSH-Px activity,[1],236
same,GSH-Px activity,[2],178
same,inhibition,[3],96%
same,inhibition,[4],97%
Cn1c(=O)[se]c2cc(C(=O)c3ccccc3)ccc21,GSH-Px activity,[1],0
same,GSH-Px activity,[2],0
same,inhibition,[3],-1%
same,inhibition,[4],-3%
Nc1ccc(C(O)c2ccccc2)cc1[Se][Se]c1cc(C(O)c2ccccc2)ccc1N (stereo unspecified),GSH-Px activity,[1],54
same,GSH-Px activity,[2],245
same,inhibition,[3],92%
same,inhibition,[4],97%
CCCC(=O)c1ccc2[nH]c(=O)[se]c2c1,GSH-Px activity,[1],0
same,GSH-Px activity,[2],0
same,inhibition,[3],-3%
same,inhibition,[4],-2%
CC(=O)c1ccc2[nH]c(=O)[se]c2c1,GSH-Px activity,[1],0
same,GSH-Px activity,[2],12
same,inhibition,[3],1%
same,inhibition,[4],6%
CN(C)C(=O)Nc1ccc(C(=O)c2ccccc2)cc1[Se][Se]c1cc(C(=O)c2ccccc2)ccc1NC(=O)N(C)C,GSH-Px activity,[1],212
same,GSH-Px activity,[2],212
same,inhibition,[3],98%
same,inhibition,[4],99%
O=C(c1ccc(Cl)cc1)c1ccc2[nH]c(=O)[se]c2c1,GSH-Px activity,[1],0
same,GSH-Px activity,[2],0
same,inhibition,[3],-5%
same,inhibition,[4],5%
O=c1[nH]c2ccc(Cc3ccccc3)cc2[se]1,GSH-Px activity,[1],0.7
same,GSH-Px activity,[2],-1
same,inhibition,[3],-6%
same,inhibition,[4],-7%
